# Laboratory results from ChEMBL document CHEMBL1629690, “Development of hexadecyloxypropyl tenofovir (CMX157) for treatment of infection caused by wild-type and nucleoside/nucleotide-resistant HIV” (Antimicrob Agents Chemother, 2010).
# Test system: Human immunodeficiency virus 1
# Test: Antiviral activity against HIV1 isolate 217 harboring reverse transcriptase D67N/K70E/M184V mutant gene by phenosense assay
# Format: functional, organism-based
# Conditions: Human immunodeficiency virus 1, isolate 217
# Outline: (§1)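 PhenoSense HIV recombinant virus assay: patient-derived HIV-1 with major NRTI resistance mutations tested against increasing drug concentrations to give inhibition curves. EC50 is the concentration giving 50% inhibition. Fold change is the test recombinant EC50 divided by the EC50 of a drug-sensitive wild-type reference virus. Panel of 30 NRTI-resistant isolates plus two wild-type viruses.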
row,Compound,EC50 [µM]
1,Cc1cn([C@H]2C=C[C@@H](CO)O2)c(=O)[nH]c1=O [STAVUDINE],0.42

# Test system: Human immunodeficiency virus 1
# Test: Antiviral activity against HIV1 isolate 063 harboring reverse transcriptase M41L/D67N/K70R/M184V/L210W/T215Y/K219E mutant gene by phenosense assay relative to wild type
# Format: functional
# Conditions: not given
# Outline: (§2)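 Recombinant-virus PhenoSense HIV assay run on a panel of 30 NRTI-resistant HIV-1 mutants and two wild-type viruses. Each virus is tested across increasing drug concentrations to give an inhibition curve and EC50. Fold change is the test recombinant EC50 divided by the EC50 of the drug-sensitive wild-type reference virus.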
row,Compound,fold change (FC)
1,Cc1cn([C@H]2C=C[C@@H](CO)O2)c(=O)[nH]c1=O [STAVUDINE],2.3

# Test system: Human immunodeficiency virus 1
# Test: Antiviral activity against HIV1 isolate 066 harboring reverse transcriptase 184V mutant gene by phenosense assay relative to wild type
# Format: functional
# Conditions: not given
# Outline: as §2
row,Compound,fold change (FC)
1,Cc1cn([C@H]2C=C[C@@H](CO)O2)c(=O)[nH]c1=O [STAVUDINE],0.77

# Test system: Human immunodeficiency virus 1
# Test: Antiviral activity against HIV1 isolate 069 harboring reverse transcriptase D67E/T69SSG/V75M/M184V/L210W/T215Y mutant gene by phenosense assay relative to wild type
# Format: functional
# Conditions: not given
# Outline: as §2
row,Compound,fold change (FC)
1,Cc1cn([C@H]2C=C[C@@H](CO)O2)c(=O)[nH]c1=O [STAVUDINE],11

# Test system: Human immunodeficiency virus 1
# Test: Antiviral activity against HIV1 isolate 070 harboring reverse transcriptase 65R/S68G mutant gene by phenosense assay relative to wild type
# Format: functional
# Conditions: not given
# Outline: as §2
row,Compound,fold change (FC)
1,Cc1cn([C@H]2C=C[C@@H](CO)O2)c(=O)[nH]c1=O [STAVUDINE],1.3

# Test system: Human immunodeficiency virus 1
# Test: Antiviral activity against HIV1 isolate 071 harboring reverse transcriptase 65R/S68N/184V mutant gene by phenosense assay relative to wild type
# Format: functional
# Conditions: not given
# Outline: as §2
row,Compound,fold change (FC)
1,Cc1cn([C@H]2C=C[C@@H](CO)O2)c(=O)[nH]c1=O [STAVUDINE],0.99

# Test system: Human immunodeficiency virus 1
# Test: Antiviral activity against HIV1 isolate 162 harboring reverse transcriptase A62V/V75I/F77L/Y115F/F116Y/Q151M/M184V mutant gene by phenosense assay relative to wild type
# Format: functional
# Conditions: not given
# Outline: as §2
row,Compound,fold change (FC)
1,Cc1cn([C@H]2C=C[C@@H](CO)O2)c(=O)[nH]c1=O [STAVUDINE],7.1

# Test system: Human immunodeficiency virus 1
# Test: Antiviral activity against HIV1 isolate 180 harboring reverse transcriptase K65R mutant gene obtained as site-directed mutant of NL4-3 by phenosense assay relative to wild type
# Format: functional
# Conditions: not given
# Outline: as §2
row,Compound,fold change (FC)
1,Cc1cn([C@H]2C=C[C@@H](CO)O2)c(=O)[nH]c1=O [STAVUDINE],1.4

# Test system: Human immunodeficiency virus 1
# Test: Antiviral activity against HIV1 isolate 192 harboring reverse transcriptase M41L/T215Y mutant gene by phenosense assay relative to wild type
# Format: functional
# Conditions: not given
# Outline: as §2
row,Compound,fold change (FC)
1,Cc1cn([C@H]2C=C[C@@H](CO)O2)c(=O)[nH]c1=O [STAVUDINE],1.4

# Test system: Human immunodeficiency virus 1
# Test: Antiviral activity against HIV1 isolate 194 harboring reverse transcriptase M41L/T215Y/M184V mutant gene by phenosense assay relative to wild type
# Format: functional
# Conditions: not given
# Outline: as §2
row,Compound,fold change (FC)
1,Cc1cn([C@H]2C=C[C@@H](CO)O2)c(=O)[nH]c1=O [STAVUDINE],1.5

# Test system: Human immunodeficiency virus 1
# Test: Antiviral activity against HIV1 isolate 201 harboring reverse transcriptase M41L/L210W/T215Y mutant gene by phenosense assay relative to wild type
# Format: functional
# Conditions: not given
# Outline: as §1
row,Compound,fold change (FC)
1,Cc1cn([C@H]2C=C[C@@H](CO)O2)c(=O)[nH]c1=O [STAVUDINE],1.8

# Test system: Human immunodeficiency virus 1
# Test: Antiviral activity against HIV1 isolate 203 harboring reverse transcriptase M41L/L210W/T215Y/M184V mutant gene by phenosense assay relative to wild type
# Format: functional
# Conditions: not given
# Outline: as §1
row,Compound,fold change (FC)
1,Cc1cn([C@H]2C=C[C@@H](CO)O2)c(=O)[nH]c1=O [STAVUDINE],1.5

# Test system: Human immunodeficiency virus 1
# Test: Antiviral activity against HIV1 isolate 204 harboring reverse transcriptase M41L/L210W/T215Y/M184V mutant gene by phenosense assay relative to wild type
# Format: functional
# Conditions: not given
# Outline: as §1
row,Compound,fold change (FC)
1,Cc1cn([C@H]2C=C[C@@H](CO)O2)c(=O)[nH]c1=O [STAVUDINE],1.8

# Test system: Human immunodeficiency virus 1
# Test: Antiviral activity against HIV1 isolate 206 harboring reverse transcriptase D67N/K70R mutant gene by phenosense assay relative to wild type
# Format: functional
# Conditions: not given
# Outline: as §1
row,Compound,fold change (FC)
1,Cc1cn([C@H]2C=C[C@@H](CO)O2)c(=O)[nH]c1=O [STAVUDINE],1.3

# Test system: Human immunodeficiency virus 1
# Test: Antiviral activity against HIV1 isolate 211 harboring reverse transcriptase D67N/K70R/T215F/K219E/M184V mutant gene by phenosense assay relative to wild type
# Format: functional
# Conditions: not given
# Outline: as §1
row,Compound,fold change (FC)
1,Cc1cn([C@H]2C=C[C@@H](CO)O2)c(=O)[nH]c1=O [STAVUDINE],1.3

# Test system: Human immunodeficiency virus 1
# Test: Antiviral activity against HIV1 isolate 212 harboring reverse transcriptase L210W/T215Y mutant gene by phenosense assay relative to wild type
# Format: functional
# Conditions: not given
# Outline: as §1
row,Compound,fold change (FC)
1,Cc1cn([C@H]2C=C[C@@H](CO)O2)c(=O)[nH]c1=O [STAVUDINE],1.6

# Test system: Human immunodeficiency virus 1
# Test: Antiviral activity against HIV1 isolate 217 harboring reverse transcriptase D67N/K70E/M184V mutant gene by phenosense assay relative to wild type
# Format: functional
# Conditions: not given
# Outline: as §1
row,Compound,fold change (FC)
1,Cc1cn([C@H]2C=C[C@@H](CO)O2)c(=O)[nH]c1=O [STAVUDINE],0.7

# Test system: Human immunodeficiency virus 1
# Test: Antiviral activity against HIV1 isolate 220 harboring reverse transcriptase K70E/M184V mutant gene by phenosense assay relative to wild type
# Format: functional
# Conditions: not given
# Outline: as §1
row,Compound,fold change (FC)
1,Cc1cn([C@H]2C=C[C@@H](CO)O2)c(=O)[nH]c1=O [STAVUDINE],0.65
